# According to PubChem BioAssay AID504382 (The Scripps Research Institute Molecular Screening Center, 2011):
# Values joined by “and” are separate entries in the source; they are usually repeats but may differ in a detail not shown here. Equal entries are not always repeated. Out of some 2,500 compounds screened, about 460 (18%) were called active. Only a sample is shown. Values without a mark were called inactive.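 How the source made its calls: active means mean activation above a cutoff of low control average plus 3 SD from the earlier screen (cut at about 12% in these data); inactive means the rest.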
# Test: compound fluorescence interference without thin filaments, confirmation, artefact control for cardiac RTF calcium sensitizer project, biochemical (AID 504382)
# Conditions: IANBD fluorescence interference counterscreen, buffer, EC20 Ca2+; at 7.2 µM; stronger effect = higher value; scaled: EC20 calcium 0, EC100 calcium 100
# How it was run: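 Medium: MOPS buffer, 190 mM, with KCl, MgCl2, EGTA, NTA, DTT, pH 7.20; Dosing: one dose of 7.2 µM, 0.7% DMSO; Probe or stimulus: calcium at EC20 level, 0.472 mM final; Incubation: 15 min, 25 °C; Evaluation: compound fluorescence interference relative to control well signal range; Signal: fluorescence, 480/540 nm.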
row,Structure (SMILES),fluorescence artifact activation
1,CNc1ccc2c3c(cccc13)C(=O)N(C)C2=O,40.8% (active)
2,C[C@H]1CN([C@@H](C)CO)C(=O)c2cccc(NC(=O)c3nc4ccccc4s3)c2O[C@H]1CN(C)C(=O)Nc1ccc(F)cc1,0.31%
3,Cc1cc(NC(=O)/C(C#N)=C\c2ccc(-c3ccc(SC(F)F)cc3)o2)n(-c2ccccc2)n1,136% (active)
4,CSCCC(NC(=O)c1ccccc1Cl)C(=O)N1CCC1 (stereo not drawn),-0.06%
5,Nc1c(C(=O)Nc2ccc(S(=O)(=O)N3CCCC3)cc2)sc2nc3ccc(OC(F)(F)F)cc3cc12,0.16%
6,COc1ccccc1NS(=O)(=O)c1cc(NC(=O)c2cc3ccccc3oc2=O)ccc1C,16.8% (active)
7,CC1CC(C)CN(CCOCCSc2ccccc2)C1 (stereo not drawn),28.4% (active)
8,CC1=CC(=C(C#N)C#N)C=C(C)N1Cc1ccc(Cl)cc1,10.8%
9,CN1CCC2(CC1)C1CN(C)CC=C1C(C#N)=C(N)C2(C#N)C#N (stereo not drawn),-0.05% and 6.98%
10,O=c1oc2c(O)cccc2cc1-c1nc2ccccc2[nH]1,0.04%
11,O=C(C1=NN(c2ccccc2)C2C(=O)N(c3cccc(Cl)c3)C(=O)C12)c1ccccc1 (stereo not drawn),9.7%
12,CCC1(O)C(=O)OCc2c1cc1n(c2=O)Cc2cc3cc(O)ccc3nc2-1 (stereo not drawn),0.27%
13,COc1ccccc1N1CCN(C(=O)c2ccc(Cn3c(=O)[nH]c4ccsc4c3=O)cc2)CC1,51.1% (active)
14,Cc1cccc(N2CCN(C(=O)Cn3nc(Cc4ccncc4)c4ccccc4c3=O)CC2)c1C,4.88%
15,COC(=O)C1=C(CSc2nc3c(cc2C#N)CN(C)CC3)OC(N)=C(C#N)C1c1ccccc1F (stereo not drawn),3.38%
16,COc1cc2cc(CN(Cc3cccnc3)C(=O)NCc3ccccc3)c(=O)[nH]c2cc1OC,116% (active)
17,COc1cccc(/C(O)=C/c2nc3ccc(C(=O)NCCc4ccc(Cl)cc4)cc3[nH]c2=O)c1,0.43%
18,C[C@@H](C(=O)N1CCNCC1)n1cc(CCCN=C(N)N)nn1,29.3% (active)
19,CC1(OC(=O)CCc2ccccc2)C(=O)C=C2C=C(c3ccc(C#N)cc3)N(C3CCCC3)C=C2C1=O (stereo not drawn),-0.06%
20,CC(=O)c1cccc(Nc2cc(C)nc3ccc(C)cc23)c1,4.88%
21,CCCCc1ccc(NC(=O)c2cnccn2)cc1,9.08%
22,CCc1ccc(/C=N/n2c(C)cc(C)c(C#N)c2=O)cc1,0.12%
23,CCOC(=O)CNc1ccc2c(c1)OCO2,2.35%
24,COc1ccc(C)cc1Nc1n[n+](-c2ccccc2)c(-c2cc([N+](=O)[O-])cc(OC)c2O)s1,-0.11%

row,Structure (SMILES),fluorescence artifact activation
1,CCc1ccc(C(=O)NNc2cc(Cl)ccc2Cl)cc1,0.03%
2,COc1ccc(OCCNC(=O)c2ccc(C)cc2)cc1,6.32%
3,COC(=O)C1=COC(C)C2CN3CCc4c([nH]c5ccccc45)C3CC12 (stereo not drawn),1.05%
4,CC1=Nc2ccccc2/C1=C/c1sc(=S)n(-c2cccc(C(=O)O)c2)c1O,0.55%
5,CCOCCCn1c(=NC(=O)c2cccs2)c(C#N)cc2c(=O)n3cccc(C)c3nc21,1.11%
6,CCOC(=O)/C(=C\C=C1/Sc2ccccc2N1CC)C(C)=O,0.04%
7,Cc1ccc(NC(=O)CN(C)c2ccc(S(=O)(=O)N3CCCC3)cn2)cc1,18.6% (active)
8,COc1ccc(OC)c(/C=C/c2nc3ccccc3[nH]c2=O)c1,0.12%
9,Cc1ccccc1NC(=O)c1nnn(-c2ccc3c(c2)OCCO3)c1N,0.09%
10,CCOc1ccc(S(=O)(=O)n2ccnc2)c2ccccc12,2.67%
11,N#Cc1c(NC(=O)C2CC=CCC2C(=O)O)sc2c1CCCCCC2 (stereo not drawn),0.67%
12,CCOC(=O)CCC(=O)NCc1ccc2c(c1)cc(C)n2C,0.01%
13,COc1ccc(-c2noc(CCC(=O)NCCc3ccccc3)n2)cc1,0.2%
14,c1ccc(-c2nc(-c3ccco3)n3ccccc23)cc1,0.05%
15,COc1cc([N+](=O)[O-])ccc1N/C=C/C(=O)c1cccs1,0.6%
16,Cc1ccc(S(=O)(=O)c2c(N)n(Cc3ccco3)c3nc4ccccc4nc23)cc1,0.24%
17,CCN1C(=O)/C(=C/C=C2\N(CC)c3cc(S(=O)(=O)N(C)C)ccc3N2c2ccccc2)SC1=S,0.15%
18,O=C(N/C(=C/c1cn(-c2ccccc2)nc1-c1ccccc1)C(=O)N1CCOCC1)c1ccc(Cl)cc1Cl,3.44%
19,COc1ccc2c(Cl)c(C(=O)N/N=C3\CCCC(=O)C3)sc2c1,16.2% (active)
20,NC(=O)C1CCN(c2ccc3c(c2)S(=O)(=O)c2ccccc2C3=O)CC1,0.05%
21,CCOc1ccc(C(=O)NCC(=O)Nc2ncccc2C)cc1OCC,1.27%
22,CCN(CC)c1ccc(-c2sc(Nc3ccccc3)n[n+]2-c2ccc(F)cc2)cc1,3.87%
23,Cc1cccc(NC2=Nc3ccccc3N3C2=Nc2c(c(C)nn2-c2ccccc2)C3c2ccc(O)c(O)c2)c1 (stereo not drawn),96.4% (active)
24,Cc1ccc(NC(=O)Nc2ccc(F)cc2)cc1Cl,4.13%

row,Structure (SMILES),fluorescence artifact activation
1,COc1cc(/C=C/C=C2/CC/C(=C/C=C/c3ccc(O)c(OC)c3)C2=O)ccc1O,7.81%
2,CCCC(CCC(=O)Nc1ccc(S(N)(=O)=O)cc1)C(=O)O (stereo not drawn),0.96%
3,CN1CCc2c(sc3c2C(=O)NC(c2ccccn2)N3)C1 (stereo not drawn),0.36%
4,Cc1cc(C(=O)O)ccc1-c1ccc(/C=C2\SC(=O)N(CC(=O)Nc3ccc4c(c3)OCO4)C2=O)o1,0.42%
5,Cn1nc(-c2ccccc2)c2nc3ccccc3nc21,0.09%
6,COc1ccc(C(=O)c2sc3nc(C)cc(-c4cccs4)c3c2N)cc1OC,0.66%
7,CSc1ccc(Cl)c(C(=O)NNC(=O)c2csc(N3CCOCC3)n2)c1,2.41%
8,CCN1C(=O)/C(=C/N2CCc3ccccc32)SC1=S,12.6% (active)
9,CN(C)c1ccc(/C=C2\C(=N)N3N=C(CC(=O)N4CCCCC4)SC3=NC2=O)cc1,11.2%
10,CCOC(=O)/C(=C\c1c[nH]c2ccccc12)NC(C)=O,7.92%
11,N#C/C(=C\c1ccc(N2CCOCC2)o1)c1nc2ccccc2[nH]1,14.2% (active)
12,COc1ccccc1NCC(=O)NC(=O)NC1CCCCC1,0.02%
13,O=C1CCNc2ccc(-c3ccccc3)cc21,0.1%
14,Cc1c2c(n3c(nc4ccccc43)c1C#N)N(CCN1CCOCC1)CC2,0.13%
15,O=C(O)C1CC(O)CN1C(=O)c1ccco1 (stereo not drawn),0.06%
16,Cc1cc(Cl)ccc1OCC(=O)Nc1nc(-c2cccs2)cs1,0.04%
17,O=C(CS(=O)(=O)c1cn(Cc2ccc(F)cc2)c2ccccc12)N1CCOCC1,-0.02%
18,CCCCOC(=O)Nc1nnc(C(C)C)s1,148% (active)
19,COC(=O)c1cc2c(=O)c3ccccc3oc2nc1/C=C/N(C)C,0.12%
20,N#C/C(=C\c1ccc(Sc2ccc(Cl)cc2)o1)c1nc2ccccc2[nH]1,-0.03%
21,O=C(Nc1ccccc1-c1ccccc1)c1ccc(Cl)c([N+](=O)[O-])c1,8.22%
22,Cc1cc(C)n(C2CCCCC2OC(=O)CCc2ccccc2)n1 (stereo not drawn),13% (active)
23,Nc1ccc2c3c(cccc13)-c1ccccc1-2,0.02%
24,CCN1CCN(c2c(/C=C3\SC(=S)N(Cc4ccco4)C3=O)c(C)c(C#N)c(=O)n2C)CC1,0.03%

row,Structure (SMILES),fluorescence artifact activation
1,Cc1cccc(N=Cc2[nH]c3ccc(Br)c(Cl)c3c2O)c1,0.01%
2,N=C1c2ccccc2CN1c1ccc(S(=O)(=O)N2CCCCC2)cc1,9.61%
3,O=C(NC1CCCCC1)c1ccccc1NC(=S)NC(=O)C1CCC1,8.42%
4,CCc1ccc[n+](-c2[nH]c(=O)sc2/C=N/NC([S-])=Nc2ccccc2)c1,19.1% (active)
5,COC(=O)CCCCCN1C(=O)/C(=C\c2ccncc2)SC1=S,-0.01%
6,O=C(Nc1ccc2c(c1)OCCO2)c1cccc(Cl)c1Cl,13.6% (active)
7,CCOC(=O)c1c(NC(=O)CSc2nc3cc(Cl)ccc3c(=O)n2Cc2ccco2)sc(C(=O)N(C)C)c1C,0%
8,CCN(CC)CCN1C(=O)c2cccc3cc(N)cc(c23)C1=O,24.6% (active)
9,COC1=C/C(=C/c2c(N)n3cc(C)sc3nc2=O)C=CC1=O,-0.03%
10,Cc1ncoc1C(=O)N1CCc2c([nH]c3ccccc23)C1C(C)(C)C (stereo not drawn),0.21%
11,CCn1nnnc1SCC(=O)N1CCCc2ccccc21,0.01%
12,CN1CCC[C@@H]1CCNC(=O)c1cccc2c1C(=O)c1ccc(N3CCCC3)cc1S2(=O)=O,-0.09%
13,Cc1cc(Cn2nc(C(=O)NCC3CC3)cc2-c2ccccc2)on1,0.04%
14,CCOc1ccccc1C=NNC(=O)CCCCC(=O)NN=Cc1ccccc1OCC,0.77%
15,Cc1ccc(C)c(NC(=O)CCN2CCOCC2)c1,-0.02%
16,CCOc1c2ccc(C(=O)NCCc3cccs3)cc2nn1CC,0.58%
17,O=C(COc1ccccc1F)NC1CC1,10.7%
18,C=CCOc1ccc(C2OC34CCCCC3C(C#N)(C#N)C2(C#N)C(=N)O4)cc1 (stereo not drawn),0.84%
19,CN(C)c1ccc(/C=C/C(=O)c2cc(Cl)ccc2O)cc1,0.19%
20,COC(=O)CN1C(=S)N(c2ccc(OC)cc2)C(=O)/C1=C/c1ccc(N2CCOCC2)cc1,-0.04%
21,Nc1c(S(=O)(=O)c2ccccc2)c2nc3ccccc3nc2n1Cc1ccco1,22.8% (active)
